Our source for the inhibition, IC50 and inhibition in vivo values is ChEMBL document CHEMBL1148218, “Structures of new beta-carboline-type alkaloids with antiallergic effects from Stellaria dichotoma(1,2)” (J Nat Prod, 2004).

For assay [1], the system named is RBL-2H3. The assay is described as follows: Inhibition of beta-hexosaminidase in anti-DNP IgE sensitized rat RBL2H3 cells at 100 uM after 10 mins. The settings on record: RBL-2H3, 10 min. It counts as functional. In short, it runs like this:
(§1)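 IgE-sensitized RBL-2H3 cells (2 × 10^5/well) in Siraganian buffer with 5.6 mM glucose, 1 mM CaCl2, 0.1% BSA, 10 min at 37 °C; sample in DMSO (final 0.1%) added for 10 min, then DNP-BSA (final 10 μg/mL). After 10 min supernatant reacted with 1 mM p-nitrophenyl-N-acetyl-β-D-glucosaminide, pH 4.5, 37 °C, 1 h; stopped at pH 10, A405. Percent inhibition; IC50 determined graphically.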

Assay [2] deals with RBL-2H3. The assay is described as follows: Inhibition of beta-hexosaminidase in anti-DNP IgE sensitized rat RBL2H3 cells after 10 mins. It is filed as functional, cell-based. To be noted: RBL-2H3, 10 min. In short, it runs like this: as §1
Assay [3] relates to RBL-2H3. The assay is described as follows: Inhibition of anti-DNP IgE-induced TNFalpha production in rat RBL2H3 cells after 4 hrs by ELISA. To be noted: RBL-2H3, 4 h. It is filed as functional, cell-based. In outline: (§2)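 RBL-2H3 cells (2 × 10^5/well in MEM) sensitized with anti-DNP IgE, then stimulated with DNP-BSA antigen in presence of sample; TNF-α and IL-4 in medium measured 4 h later by rat ELISA. Percent inhibition calculated; IC50 read graphically.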

Assay [4] relates to RBL-2H3. The assay is described as follows: Inhibition of anti-DNP IgE-induced IL4 production in rat RBL2H3 cells after 4 hrs by ELISA. It is filed as functional, cell-based. The settings on record: RBL-2H3, 4 h. In outline:
as §2

The test system of the next assay is Mus musculus. The assay is described as follows: Antiallergic activity in ddY mouse ear at 200 mg/kg, po by passive cutaneous anaphylaxis reaction. It counts as functional.

Structures can show the parent of a compound that is named as a salt.

Regarding `COc1cc(C(C)=O)ccc1O` [APOCYNIN], the inhibition at 100 µM with RBL-2H3 [1] was 2.3%. Turning to `COc1cc(C=O)ccc1O` [VANILLIN], the inhibition at 100 µM in the assay on RBL-2H3 [1] is 5.9%. As for `C[C@H](O)c1nc(C(=O)O)cc2c1[nH]c1ccccc12` [DICHOTOMINE A], the inhibition at 100 µM with RBL-2H3 [1] worked out at 5.9%. As for `CCCCOC(=O)c1cc2c([nH]c3ccccc32)c([C@@H](O)CO)n1` [DICHOTOMINE D], in the assay with RBL-2H3 [1], the inhibition at 100 µM was found to be 11.2%. For `O=Cc1ccc(CO)[nH]1`, the inhibition at 100 µM in the assay with RBL-2H3 [1] amounted to 8.5%. With `CN1CCC(=C2c3ccccc3CC(=O)c3sccc32)CC1` [KETOTIFEN FUMARATE], the concentration for half-maximal inhibition (IC50) with RBL-2H3 [2] turned out to be 220 µM. Consider `COc1ccc(CCC(=O)O)cc1OC`, for which the inhibition at 100 µM in the assay with RBL-2H3 [1] was found to be 2.3%.

In the case of `O=Cc1ccc(CO)o1` [AES-103], the inhibition at 100 µM in the assay on RBL-2H3 [1] came to 3.4%. On to `COC(=O)c1cc2c([nH]c3ccccc32)c([C@@H](O)CO)n1` [DICHOTOMINE C], for which, in the assay with RBL-2H3 [1], the inhibition at 100 µM stood at 89.2%. Also, the IC50 with RBL-2H3 [2] came out at 62 µM; in the assay with RBL-2H3 [3], 19 µM; with RBL-2H3 [4], 15 µM. On to `O=C(O)c1cc2c([nH]c3ccccc32)c([C@@H](O)CO)n1` [DICHOTOMINE B], for which, in the assay with RBL-2H3 [1], the inhibition at 100 µM came out at 1.2%. Consider `COc1cc(C(=O)O)ccc1O` [VANILLIC ACID], for which the inhibition at 100 µM with RBL-2H3 [1] stood at 8.4%.

For `CCC(O)c1cc(OC)c2c(c1)OCO2` (configuration not stated), in the assay on RBL-2H3 [1], the inhibition at 100 µM came to 1.2%. The compound `COc1ccc(/C=C/C(=O)Nc2ccccc2C(=O)O)cc1OC` [TRANILAST] registered an inhibition in vivo at 200 mg/kg in the assay with Mus musculus of 72.4%. Moreover, in the assay on RBL-2H3 [2], the IC50 turned out to be 490 µM.

By inhibition is commonly meant how much of the control response was suppressed. Broadly, the IC50 is the concentration needed to halve the response being measured. By inhibition in vivo is commonly meant the share of the control response that was lost under treatment.
